The record followed here is publication PMC5532717 (ACS Central Science, 2017).

What all share (assay type): biochemical
For one experiment, the target named is T1, GBA2 (Homo sapiens, UniProt Q9HCG7).
T1 sequence (Q9HCG7 1-927): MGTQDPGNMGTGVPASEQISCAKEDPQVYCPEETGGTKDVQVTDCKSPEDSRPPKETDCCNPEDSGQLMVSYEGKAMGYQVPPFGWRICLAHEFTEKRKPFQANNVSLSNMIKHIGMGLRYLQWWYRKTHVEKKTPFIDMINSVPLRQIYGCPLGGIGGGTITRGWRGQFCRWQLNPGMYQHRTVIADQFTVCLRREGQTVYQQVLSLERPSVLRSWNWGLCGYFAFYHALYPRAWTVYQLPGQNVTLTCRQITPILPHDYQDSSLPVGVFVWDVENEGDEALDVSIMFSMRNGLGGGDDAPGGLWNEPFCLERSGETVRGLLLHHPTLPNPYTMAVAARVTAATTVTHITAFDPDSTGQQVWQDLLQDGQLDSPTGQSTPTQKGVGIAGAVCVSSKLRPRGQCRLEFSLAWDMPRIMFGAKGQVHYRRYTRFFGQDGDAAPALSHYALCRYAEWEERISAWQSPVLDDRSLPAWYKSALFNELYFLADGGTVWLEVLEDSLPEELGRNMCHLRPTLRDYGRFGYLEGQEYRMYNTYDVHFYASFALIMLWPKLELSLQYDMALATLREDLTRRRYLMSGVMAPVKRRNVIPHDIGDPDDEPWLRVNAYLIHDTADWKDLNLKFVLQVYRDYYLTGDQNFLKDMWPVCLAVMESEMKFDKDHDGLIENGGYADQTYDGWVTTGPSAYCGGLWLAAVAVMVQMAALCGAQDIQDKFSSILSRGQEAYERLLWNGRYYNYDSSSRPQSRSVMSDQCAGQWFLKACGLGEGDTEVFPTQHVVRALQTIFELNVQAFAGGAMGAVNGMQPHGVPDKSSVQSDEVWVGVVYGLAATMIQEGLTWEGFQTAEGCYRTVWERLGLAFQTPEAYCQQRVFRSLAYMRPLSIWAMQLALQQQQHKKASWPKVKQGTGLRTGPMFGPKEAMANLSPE
The experiment is described as follows: Competitive ABPP against β-glucosidase probe 14, GBA2+ HEK293T lysate. To be noted: 5 from 30 to 0 μM, 1 h at 37 °C, pH 5.8.

In the next experiment the target is T2, GANAB (Homo sapiens, UniProt Q14697).
T2 sequence (Q14697 29-944): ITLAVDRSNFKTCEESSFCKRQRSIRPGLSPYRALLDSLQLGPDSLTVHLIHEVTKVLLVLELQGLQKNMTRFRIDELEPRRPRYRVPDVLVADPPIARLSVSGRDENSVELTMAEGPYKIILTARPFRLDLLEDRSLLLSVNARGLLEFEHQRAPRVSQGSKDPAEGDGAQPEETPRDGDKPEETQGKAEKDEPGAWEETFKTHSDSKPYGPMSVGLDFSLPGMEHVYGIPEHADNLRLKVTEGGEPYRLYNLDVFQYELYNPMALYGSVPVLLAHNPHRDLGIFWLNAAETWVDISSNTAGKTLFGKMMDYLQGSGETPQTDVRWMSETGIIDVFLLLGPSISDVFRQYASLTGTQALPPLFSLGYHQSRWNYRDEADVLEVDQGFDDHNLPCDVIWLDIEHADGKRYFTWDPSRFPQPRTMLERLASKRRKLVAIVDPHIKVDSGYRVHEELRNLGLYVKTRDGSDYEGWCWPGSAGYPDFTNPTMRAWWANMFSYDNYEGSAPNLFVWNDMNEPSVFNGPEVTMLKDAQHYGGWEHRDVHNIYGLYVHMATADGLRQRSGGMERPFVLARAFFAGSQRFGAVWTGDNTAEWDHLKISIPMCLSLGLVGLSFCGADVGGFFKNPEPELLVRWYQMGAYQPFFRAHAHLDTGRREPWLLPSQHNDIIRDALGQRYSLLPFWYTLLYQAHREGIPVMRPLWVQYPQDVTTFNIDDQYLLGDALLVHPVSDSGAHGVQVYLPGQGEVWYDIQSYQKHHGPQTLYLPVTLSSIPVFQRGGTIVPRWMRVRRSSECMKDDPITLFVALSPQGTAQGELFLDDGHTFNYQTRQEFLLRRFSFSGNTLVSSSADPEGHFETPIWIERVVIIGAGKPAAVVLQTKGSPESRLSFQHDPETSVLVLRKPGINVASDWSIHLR
T2 sequence (P14314 15-528 partner): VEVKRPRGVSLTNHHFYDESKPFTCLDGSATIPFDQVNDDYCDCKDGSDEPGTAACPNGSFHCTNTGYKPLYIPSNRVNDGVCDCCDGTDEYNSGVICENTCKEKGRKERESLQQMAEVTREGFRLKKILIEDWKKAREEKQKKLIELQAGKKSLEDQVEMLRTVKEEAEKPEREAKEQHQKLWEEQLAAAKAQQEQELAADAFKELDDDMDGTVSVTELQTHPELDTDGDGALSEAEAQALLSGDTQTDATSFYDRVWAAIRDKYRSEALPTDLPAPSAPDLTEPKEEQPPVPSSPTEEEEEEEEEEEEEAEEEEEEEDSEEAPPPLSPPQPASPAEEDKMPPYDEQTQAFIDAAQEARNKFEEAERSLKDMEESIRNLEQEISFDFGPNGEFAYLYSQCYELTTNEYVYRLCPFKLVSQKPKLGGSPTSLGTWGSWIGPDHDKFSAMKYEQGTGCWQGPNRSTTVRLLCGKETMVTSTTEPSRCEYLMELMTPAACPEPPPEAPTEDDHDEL
The experiment is described as follows: Competitive ABPP against probe 13 in fibroblast lysates, pH 7. The settings on record: pH 7, preincubation 15, 30 or 60 min. The procedure, abridged: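 Human normal dermal fibroblast homogenate (17.6 μg total protein) in 150 mM McIlvaine buffer for 5 min on ice, at pH 4 for GAA and pH 7 for GANAB. Exposed to test compound for 15, 30 or 60 min at 37 °C, then labeled with Cy5 aziridine probe 13 for 30 min at 37 °C. Denatured at 98 °C, 10% SDS–PAGE, Cy5 in-gel fluorescence scan.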

Another experiment deals with sucrase-isomaltase (SIS) (Mus musculus, UniProt B5THE3). The experiment is described as follows: Competitive ABPP against probe 13 in mouse gastrointestinal lysate. The settings on record: mouse intestine lysate, 1 h at 37 °C. The procedure, abridged: (§1)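 Mixed mouse duodenum, jejunum and ileum homogenates were made in 25 mM potassium phosphate pH 6.5 with protease inhibitors (40 μg protein). Held 5 min on ice in McIlvaine buffer pH 4 or 7. Incubated 1 h at 37 °C with test compound (final 150 to 0.005 μM, plus 0), then probe 13 for 30 min at 37 °C. Boiled in Laemmli buffer, 10% SDS–PAGE, Cy5 fluorescence scan.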
sucrase-isomaltase (SIS), sequence (B5THE3 1-1818): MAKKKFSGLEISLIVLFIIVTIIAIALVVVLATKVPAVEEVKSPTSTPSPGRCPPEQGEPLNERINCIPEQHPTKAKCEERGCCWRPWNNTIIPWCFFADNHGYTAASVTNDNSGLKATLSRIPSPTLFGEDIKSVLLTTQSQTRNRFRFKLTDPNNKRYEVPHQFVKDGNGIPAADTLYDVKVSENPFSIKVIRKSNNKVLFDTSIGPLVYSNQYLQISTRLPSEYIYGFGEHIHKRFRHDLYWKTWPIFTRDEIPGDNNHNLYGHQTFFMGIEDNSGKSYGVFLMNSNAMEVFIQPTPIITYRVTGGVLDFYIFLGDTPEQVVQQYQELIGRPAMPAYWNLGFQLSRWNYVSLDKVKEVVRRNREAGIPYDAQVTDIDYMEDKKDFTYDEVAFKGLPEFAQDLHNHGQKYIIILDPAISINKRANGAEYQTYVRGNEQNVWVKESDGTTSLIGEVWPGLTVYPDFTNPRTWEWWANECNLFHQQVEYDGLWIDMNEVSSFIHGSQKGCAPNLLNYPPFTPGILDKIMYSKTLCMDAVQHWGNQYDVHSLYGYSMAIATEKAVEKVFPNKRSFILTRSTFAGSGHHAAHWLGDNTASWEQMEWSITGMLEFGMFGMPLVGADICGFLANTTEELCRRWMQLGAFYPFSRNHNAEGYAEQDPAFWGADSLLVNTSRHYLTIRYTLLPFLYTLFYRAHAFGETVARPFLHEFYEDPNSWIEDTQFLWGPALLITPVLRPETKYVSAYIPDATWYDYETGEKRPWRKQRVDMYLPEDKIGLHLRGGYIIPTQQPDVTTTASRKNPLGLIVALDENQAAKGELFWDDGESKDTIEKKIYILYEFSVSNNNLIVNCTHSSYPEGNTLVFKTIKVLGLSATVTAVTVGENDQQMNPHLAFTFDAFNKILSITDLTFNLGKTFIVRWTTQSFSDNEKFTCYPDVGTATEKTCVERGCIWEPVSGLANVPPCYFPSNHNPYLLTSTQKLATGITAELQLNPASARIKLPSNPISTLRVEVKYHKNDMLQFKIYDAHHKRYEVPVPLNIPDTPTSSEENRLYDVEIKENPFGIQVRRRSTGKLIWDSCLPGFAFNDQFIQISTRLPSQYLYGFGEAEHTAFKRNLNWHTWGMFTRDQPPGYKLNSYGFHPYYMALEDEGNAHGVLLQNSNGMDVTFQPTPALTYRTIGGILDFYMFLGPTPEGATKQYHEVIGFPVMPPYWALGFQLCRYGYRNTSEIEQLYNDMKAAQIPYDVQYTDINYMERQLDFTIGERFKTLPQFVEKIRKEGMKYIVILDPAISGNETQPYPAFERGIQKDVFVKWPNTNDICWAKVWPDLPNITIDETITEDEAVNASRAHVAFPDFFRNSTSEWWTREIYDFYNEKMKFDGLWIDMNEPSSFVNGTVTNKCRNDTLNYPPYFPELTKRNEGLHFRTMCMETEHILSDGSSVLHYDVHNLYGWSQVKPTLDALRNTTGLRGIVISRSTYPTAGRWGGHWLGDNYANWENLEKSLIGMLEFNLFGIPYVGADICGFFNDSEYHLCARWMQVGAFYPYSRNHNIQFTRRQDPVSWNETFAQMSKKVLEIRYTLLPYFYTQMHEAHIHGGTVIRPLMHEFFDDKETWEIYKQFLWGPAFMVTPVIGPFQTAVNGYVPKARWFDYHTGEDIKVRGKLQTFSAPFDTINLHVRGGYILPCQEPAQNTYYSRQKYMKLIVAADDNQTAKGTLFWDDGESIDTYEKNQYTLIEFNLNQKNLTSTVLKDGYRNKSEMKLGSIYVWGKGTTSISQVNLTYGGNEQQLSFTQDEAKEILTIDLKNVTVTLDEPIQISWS

In experiment [1] the test system is maltase-glycoamylase (MGAM). The description is as above. The settings on record: mouse intestine lysate, 1 h at 37 °C. The gist of the method:
as §1

Regarding `O=S1(=O)O[C@@H]2[C@H](O)[C@@H](O)[C@H](O)[C@@H](CO)[C@@H]2O1` [Compound 5, 1,6-epi-cyclophellitol cyclosulfate], the “inhibition of probe 14 labeling of GBA2” value on GBA2 is on record as “no inhibition”. In addition, on GANAB, the “inhibition of probe 13 labeling of GANAB” value is on record as “time dependent inhibition”. Also, the “inhibition of probe 13 labeling of SIS” value at sucrase-isomaltase (SIS) was “inhibited”. In addition, in experiment [1], the “inhibition of probe 13 labeling of MGAM” value is “inhibited”.
